Assay results reported in publication PMC13570607 (European journal of medicinal chemistry, 2025).

Tests used:
Equilibrium solubility = type: physicochemical; settings: PBS pH 7.4; 24 h
In short: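 About 1-2 mg of dry compound was added to 1 mL PBS pH 7.4 in a test tube. The mixture was inverted for 24 h, then filtered, and the filtrate was quantified by LC/MS/MS.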

TG2 = biological target: T1, TG2 (Homo sapiens, UniProt P21980); test: TG2 transamidase activity in protein lysates of treated SKOV3 cells; type: cell-based
T1 sequence (P21980 1-687): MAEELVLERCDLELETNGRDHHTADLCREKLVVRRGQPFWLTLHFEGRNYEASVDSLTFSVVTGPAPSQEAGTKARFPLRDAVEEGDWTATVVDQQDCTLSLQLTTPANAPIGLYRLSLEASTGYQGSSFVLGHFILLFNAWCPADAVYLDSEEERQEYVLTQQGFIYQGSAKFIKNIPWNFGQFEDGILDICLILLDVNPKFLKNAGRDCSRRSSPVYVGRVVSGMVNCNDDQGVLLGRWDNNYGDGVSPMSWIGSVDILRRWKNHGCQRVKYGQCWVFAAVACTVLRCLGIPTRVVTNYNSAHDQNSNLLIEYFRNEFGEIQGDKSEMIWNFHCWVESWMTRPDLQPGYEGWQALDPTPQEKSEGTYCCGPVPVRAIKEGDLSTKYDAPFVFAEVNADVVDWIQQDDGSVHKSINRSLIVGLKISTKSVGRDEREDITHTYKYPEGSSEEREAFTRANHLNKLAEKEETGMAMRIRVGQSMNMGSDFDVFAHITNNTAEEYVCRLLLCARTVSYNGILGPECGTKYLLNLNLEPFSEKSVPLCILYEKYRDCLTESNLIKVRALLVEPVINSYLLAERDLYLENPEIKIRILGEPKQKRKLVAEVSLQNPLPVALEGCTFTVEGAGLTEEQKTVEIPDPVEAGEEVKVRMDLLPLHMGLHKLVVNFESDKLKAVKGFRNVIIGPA
In short: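 SKOV3 cells were treated with 10 μM test compound for 24 h, and lysates were assayed in a colorimetric transamidase kit. Controls were a reference TG2 inhibitor at 20 μM, VHL ligand at 10 μM, 50 mM EDTA, and lysates of TG2-knockdown or control-shRNA cells. Lysates were incubated with assay mixture for 30 min at 37 °C, then washed, including a 0.1 M NaOH wash. Detection used streptavidin-HRP (1:2000, 15 min, 37 °C), then HRP substrate for 5 min, stopped, and read at 450 nm.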

[1] = Parallel Artificial Membrane Permeability Assay; type: in vitro ADME; settings: 5 μM; 37 °C; 5 h
In short: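 Passive permeability was measured on a pre-coated PAMPA plate. The donor (bottom) side held 0.02% BSA in PBS with compound added from DMSO solution. The receiver (top) side held 0.4% BSA in PBS. After 5 h at 37 °C, receiver samples were quantified by LC/MS/MS.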

Kinetic solubility = type: physicochemical; settings: PBS pH 7.4; room temp 24 h
In short: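 A 10 mM DMSO stock was diluted 1 μL into 99 μL PBS pH 7.4. It was held at room temperature for 24 h, filtered, and quantified by LC/MS/MS.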

[2] = Hepatic microsomal stability; type: in vitro ADME; settings: mouse liver microsomes 1 mg/mL; 1 μM compound; NADPH
In short: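 Incubation buffer was 100 mM potassium phosphate, pH 7.4. The reaction was started with NADPH (1 mM final). Aliquots taken at 0, 5, 10, 20, 40 and 60 min were quenched in acetonitrile (5x v:v), filtered and analysed by LC-MS/MS. Data were log-transformed to give half-life and intrinsic clearance.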

| Equilibrium Solubility (Equilibrium solubility) | TG2 enzymatic (transamidase) activity (TG2; 20 μM) | PAMPA Permeability [1] | Kinetic Solubility (Kinetic solubility) | Microsomal Stability Clint [2] | Microsomal Stability T1/2 [2] | TG2 enzymatic (transamidase) activity (TG2; 10 μM, 24 hours) | SMILES |
| --- | --- | --- | --- | --- | --- | --- | --- |
| 0.76 µM | no effect on transamidating activity | 2.60 10^−6 cm*s^−1 | 54.96 µM | 46 µL/min/mg | 15.2 min | – | Cc1cc(N(C)C)nc(Nc2ccc(NC(=O)Cc3ccccc3)cc2)n1 [MT4] |
| – | – | – | – | – | – | no effect on transamidating activity | Cc1ncsc1-c1ccc(CNC(=O)[C@@H]2C[C@@H](O)CN2C(=O)[C@@H](N)C(C)(C)C)cc1 [VHL ligand 1] |
